# Laboratory results from ChEMBL document CHEMBL1157526, “Development of novel beta-amyloid probes based on 3,5-diphenyl-1,2,4-oxadiazole” (Bioorg Med Chem, 2008).
# Tested on: Kidney
# Assay: Biodistribution in ddY mouse kidney at 0.5 uCi, iv after 60 mins
# Assay type: ADME, organism-based
# Conditions: in vivo, 1 h
# Method in brief: (§1)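 Normal male-unspecified ddY mice (5-week-old, 22–25 g) given radioiodinated ligand by tail-vein injection, killed at set times post-injection. Organs removed and weighed, radioactivity counted in a gamma counter. Expressed as % injected dose per gram, stomach as % injected dose per organ. Mean (s.d.) of 3–5 animals per time point.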
row,Drug uptake,SMILES
1,3.31 % ID/g,CN(C)c1ccc(-c2nc(-c3ccc([125I])cc3)no2)cc1

# Tested on: Pancreas
# Assay: Biodistribution in ddY mouse pancreas at 0.5 uCi, iv after 60 mins
# Assay type: ADME, organism-based
# Conditions: in vivo, 1 h
# Method in brief: as §1
row,Drug uptake,SMILES
1,2.47 % ID/g,CN(C)c1ccc(-c2nc(-c3ccc([125I])cc3)no2)cc1

# Tested on: Stomach
# Assay: Biodistribution in ddY mouse stomach at 0.5 uCi, iv after 30 mins
# Assay type: ADME, organism-based
# Conditions: in vivo, 0.5 h
# Method in brief: as §1
row,Drug uptake,SMILES
1,4.8 % ID/organ,CN(C)c1ccc(-c2nc(-c3ccc([125I])cc3)no2)cc1

# Tested on: Liver
# Assay: Biodistribution in ddY mouse liver at 0.5 uCi, iv after 10 mins
# Assay type: ADME, organism-based
# Conditions: in vivo
# Method in brief: as §1
row,Drug uptake,SMILES
1,8.27 % ID/g,CN(C)c1ccc(-c2nc(-c3ccc([125I])cc3)no2)cc1

# Tested on: Kidney
# Assay: Biodistribution in ddY mouse kidney at 0.5 uCi, iv after 30 mins
# Assay type: ADME, organism-based
# Conditions: in vivo, 0.5 h
# Method in brief: as §1
row,Drug uptake,SMILES
1,4.81 % ID/g,CN(C)c1ccc(-c2nc(-c3ccc([125I])cc3)no2)cc1

# Tested on: Pancreas
# Assay: Biodistribution in ddY mouse pancreas at 0.5 uCi, iv after 10 mins
# Assay type: ADME, organism-based
# Conditions: in vivo
# Method in brief: as §1
row,Drug uptake,SMILES
1,3.8 % ID/g,CN(C)c1ccc(-c2nc(-c3ccc([125I])cc3)no2)cc1

# Tested on: Intestine
# Assay: Biodistribution in ddY mouse intestine at 0.5 uCi, iv after 30 mins
# Assay type: ADME, organism-based
# Conditions: in vivo, 0.5 h
# Method in brief: as §1
row,Drug uptake,SMILES
1,4.12 % ID/g,CN(C)c1ccc(-c2nc(-c3ccc([125I])cc3)no2)cc1

# Tested on: Blood
# Assay: Biodistribution in ddY mouse blood at 0.5 uCi, iv after 10 mins
# Assay type: ADME, organism-based
# Conditions: in vivo
# Method in brief: as §1
row,Drug uptake,SMILES
1,2.41 % ID/g,CN(C)c1ccc(-c2nc(-c3ccc([125I])cc3)no2)cc1

# Tested on: Brain
# Assay: Biodistribution in ddY mouse brain at 0.5 uCi, iv after 60 mins
# Assay type: ADME, organism-based
# Conditions: in vivo, 1 h
# Method in brief: as §1
row,Drug uptake,SMILES
1,2.32 % ID/g,CN(C)c1ccc(-c2nc(-c3ccc([125I])cc3)no2)cc1

# Tested on: Spleen
# Assay: Biodistribution in ddY mouse spleen at 0.5 uCi, iv after 60 mins
# Assay type: ADME, organism-based
# Conditions: in vivo, 1 h
# Method in brief: as §1
row,Drug uptake,SMILES
1,2.41 % ID/g,CN(C)c1ccc(-c2nc(-c3ccc([125I])cc3)no2)cc1

# Tested on: Spleen
# Assay: Biodistribution in ddY mouse spleen at 0.5 uCi, iv after 30 mins
# Assay type: ADME, organism-based
# Conditions: in vivo, 0.5 h
# Method in brief: as §1
row,Drug uptake,SMILES
1,3.11 % ID/g,CN(C)c1ccc(-c2nc(-c3ccc([125I])cc3)no2)cc1

# Tested on: Kidney
# Assay: Biodistribution in ddY mouse kidney at 0.5 uCi, iv after 2 mins
# Assay type: ADME, organism-based
# Conditions: in vivo
# Method in brief: as §1
row,Drug uptake,SMILES
1,7.83 % ID/g,CN(C)c1ccc(-c2nc(-c3ccc([125I])cc3)no2)cc1

# Tested on: Liver
# Assay: Biodistribution in ddY mouse liver at 0.5 uCi, iv after 2 mins
# Assay type: ADME, organism-based
# Conditions: in vivo
# Method in brief: as §1
row,Drug uptake,SMILES
1,13.94 % ID/g,CN(C)c1ccc(-c2nc(-c3ccc([125I])cc3)no2)cc1

# Tested on: Stomach
# Assay: Biodistribution in ddY mouse stomach at 0.5 uCi, iv after 60 mins
# Assay type: ADME, organism-based
# Conditions: in vivo, 1 h
# Method in brief: as §1
row,Drug uptake,SMILES
1,5.75 % ID/organ,CN(C)c1ccc(-c2nc(-c3ccc([125I])cc3)no2)cc1

# Tested on: Heart
# Assay: Biodistribution in ddY mouse heart at 0.5 uCi, iv after 30 mins
# Assay type: ADME, organism-based
# Conditions: in vivo, 0.5 h
# Method in brief: as §1
row,Drug uptake,SMILES
1,2.2 % ID/g,CN(C)c1ccc(-c2nc(-c3ccc([125I])cc3)no2)cc1

# Tested on: Spleen
# Assay: Biodistribution in ddY mouse spleen at 0.5 uCi, iv after 2 mins
# Assay type: ADME, organism-based
# Conditions: in vivo
# Method in brief: as §1
row,Drug uptake,SMILES
1,6.26 % ID/g,CN(C)c1ccc(-c2nc(-c3ccc([125I])cc3)no2)cc1

# Tested on: Liver
# Assay: Biodistribution in ddY mouse liver at 0.5 uCi, iv after 30 mins
# Assay type: ADME, organism-based
# Conditions: in vivo, 0.5 h
# Method in brief: as §1
row,Drug uptake,SMILES
1,5.89 % ID/g,CN(C)c1ccc(-c2nc(-c3ccc([125I])cc3)no2)cc1

# Tested on: Stomach
# Assay: Biodistribution in ddY mouse stomach at 0.5 uCi, iv after 10 mins
# Assay type: ADME, organism-based
# Conditions: in vivo
# Method in brief: as §1
row,Drug uptake,SMILES
1,3.28 % ID/organ,CN(C)c1ccc(-c2nc(-c3ccc([125I])cc3)no2)cc1

# Tested on: Blood
# Assay: Biodistribution in ddY mouse blood at 0.5 uCi, iv after 30 mins
# Assay type: ADME, organism-based
# Conditions: in vivo, 0.5 h
# Method in brief: as §1
row,Drug uptake,SMILES
1,1.79 % ID/g,CN(C)c1ccc(-c2nc(-c3ccc([125I])cc3)no2)cc1

# Tested on: Pancreas
# Assay: Biodistribution in ddY mouse pancreas at 0.5 uCi, iv after 30 mins
# Assay type: ADME, organism-based
# Conditions: in vivo, 0.5 h
# Method in brief: as §1
row,Drug uptake,SMILES
1,2.86 % ID/g,CN(C)c1ccc(-c2nc(-c3ccc([125I])cc3)no2)cc1

# Tested on: Blood
# Assay: Biodistribution in ddY mouse blood at 0.5 uCi, iv after 2 mins
# Assay type: ADME, organism-based
# Conditions: in vivo
# Method in brief: as §1
row,Drug uptake,SMILES
1,5.42 % ID/g,CN(C)c1ccc(-c2nc(-c3ccc([125I])cc3)no2)cc1

# Tested on: Intestine
# Assay: Biodistribution in ddY mouse intestine at 0.5 uCi, iv after 60 mins
# Assay type: ADME, organism-based
# Conditions: in vivo, 1 h
# Method in brief: as §1
row,Drug uptake,SMILES
1,5.37 % ID/g,CN(C)c1ccc(-c2nc(-c3ccc([125I])cc3)no2)cc1

# Tested on: Brain
# Assay: Biodistribution in ddY mouse brain at 0.5 uCi, iv after 30 mins
# Assay type: ADME, organism-based
# Conditions: in vivo, 0.5 h
# Method in brief: as §1
row,Drug uptake,SMILES
1,2.23 % ID/g,CN(C)c1ccc(-c2nc(-c3ccc([125I])cc3)no2)cc1

# Tested on: Heart
# Assay: Biodistribution in ddY mouse heart at 0.5 uCi, iv after 10 mins
# Assay type: ADME, organism-based
# Conditions: in vivo
# Method in brief: as §1
row,Drug uptake,SMILES
1,4.81 % ID/g,CN(C)c1ccc(-c2nc(-c3ccc([125I])cc3)no2)cc1

# Tested on: Liver
# Assay: Biodistribution in ddY mouse liver at 0.5 uCi, iv after 60 mins
# Assay type: ADME, organism-based
# Conditions: in vivo, 1 h
# Method in brief: as §1
row,Drug uptake,SMILES
1,5.15 % ID/g,CN(C)c1ccc(-c2nc(-c3ccc([125I])cc3)no2)cc1

# Tested on: Pancreas
# Assay: Biodistribution in ddY mouse pancreas at 0.5 uCi, iv after 2 mins
# Assay type: ADME, organism-based
# Conditions: in vivo
# Method in brief: as §1
row,Drug uptake,SMILES
1,3.17 % ID/g,CN(C)c1ccc(-c2nc(-c3ccc([125I])cc3)no2)cc1

# Tested on: Heart
# Assay: Biodistribution in ddY mouse heart at 0.5 uCi, iv after 2 mins
# Assay type: ADME, organism-based
# Conditions: in vivo
# Method in brief: as §1
row,Drug uptake,SMILES
1,11.04 % ID/g,CN(C)c1ccc(-c2nc(-c3ccc([125I])cc3)no2)cc1

# Tested on: Intestine
# Assay: Biodistribution in ddY mouse intestine at 0.5 uCi, iv after 2 mins
# Assay type: ADME, organism-based
# Conditions: in vivo
# Method in brief: as §1
row,Drug uptake,SMILES
1,1.59 % ID/g,CN(C)c1ccc(-c2nc(-c3ccc([125I])cc3)no2)cc1

# Tested on: Blood
# Assay: Biodistribution in ddY mouse blood at 0.5 uCi, iv after 60 mins
# Assay type: ADME, organism-based
# Conditions: in vivo, 1 h
# Method in brief: as §1
row,Drug uptake,SMILES
1,1.56 % ID/g,CN(C)c1ccc(-c2nc(-c3ccc([125I])cc3)no2)cc1

# Tested on: Heart
# Assay: Biodistribution in ddY mouse heart at 0.5 uCi, iv after 60 mins
# Assay type: ADME, organism-based
# Conditions: in vivo, 1 h
# Method in brief: as §1
row,Drug uptake,SMILES
1,1.24 % ID/g,CN(C)c1ccc(-c2nc(-c3ccc([125I])cc3)no2)cc1

# Tested on: Stomach
# Assay: Biodistribution in ddY mouse stomach at 0.5 uCi, iv after 2 mins
# Assay type: ADME, organism-based
# Conditions: in vivo
# Method in brief: as §1
row,Drug uptake,SMILES
1,1.28 % ID/organ,CN(C)c1ccc(-c2nc(-c3ccc([125I])cc3)no2)cc1

# Tested on: Brain
# Assay: Biodistribution in ddY mouse brain at 0.5 uCi, iv after 10 mins
# Assay type: ADME, organism-based
# Conditions: in vivo
# Method in brief: as §1
row,Drug uptake,SMILES
1,1.45 % ID/g,CN(C)c1ccc(-c2nc(-c3ccc([125I])cc3)no2)cc1

# Tested on: Kidney
# Assay: Biodistribution in ddY mouse kidney at 0.5 uCi, iv after 10 mins
# Assay type: ADME, organism-based
# Conditions: in vivo
# Method in brief: as §1
row,Drug uptake,SMILES
1,7.67 % ID/g,CN(C)c1ccc(-c2nc(-c3ccc([125I])cc3)no2)cc1

# Tested on: Spleen
# Assay: Biodistribution in ddY mouse spleen at 0.5 uCi, iv after 10 mins
# Assay type: ADME, organism-based
# Conditions: in vivo
# Method in brief: as §1
row,Drug uptake,SMILES
1,4.56 % ID/g,CN(C)c1ccc(-c2nc(-c3ccc([125I])cc3)no2)cc1

# Tested on: Intestine
# Assay: Biodistribution in ddY mouse intestine at 0.5 uCi, iv after 10 mins
# Assay type: ADME, organism-based
# Conditions: in vivo
# Method in brief: as §1
row,Drug uptake,SMILES
1,2.4 % ID/g,CN(C)c1ccc(-c2nc(-c3ccc([125I])cc3)no2)cc1

# Tested on: Brain
# Assay: Biodistribution in ddY mouse brain at 0.5 uCi, iv after 2 mins
# Assay type: ADME, organism-based
# Conditions: in vivo
# Method in brief: as §1
row,Drug uptake,SMILES
1,1.07 % ID/g,CN(C)c1ccc(-c2nc(-c3ccc([125I])cc3)no2)cc1
